Data: PMC7312786 (Biochemistry, 2018)

Columns and labels:
Dpo1 = target: T1, Dpo1 (Saccharolobus solfataricus, UniProt P26811); assay: Fluorescence-based pol activity assay, Dpo1; format: biochemical, Sulfolobus solfataricus; conditions: 20 μM PNR-7-02
T1 sequence (P26811 1-882): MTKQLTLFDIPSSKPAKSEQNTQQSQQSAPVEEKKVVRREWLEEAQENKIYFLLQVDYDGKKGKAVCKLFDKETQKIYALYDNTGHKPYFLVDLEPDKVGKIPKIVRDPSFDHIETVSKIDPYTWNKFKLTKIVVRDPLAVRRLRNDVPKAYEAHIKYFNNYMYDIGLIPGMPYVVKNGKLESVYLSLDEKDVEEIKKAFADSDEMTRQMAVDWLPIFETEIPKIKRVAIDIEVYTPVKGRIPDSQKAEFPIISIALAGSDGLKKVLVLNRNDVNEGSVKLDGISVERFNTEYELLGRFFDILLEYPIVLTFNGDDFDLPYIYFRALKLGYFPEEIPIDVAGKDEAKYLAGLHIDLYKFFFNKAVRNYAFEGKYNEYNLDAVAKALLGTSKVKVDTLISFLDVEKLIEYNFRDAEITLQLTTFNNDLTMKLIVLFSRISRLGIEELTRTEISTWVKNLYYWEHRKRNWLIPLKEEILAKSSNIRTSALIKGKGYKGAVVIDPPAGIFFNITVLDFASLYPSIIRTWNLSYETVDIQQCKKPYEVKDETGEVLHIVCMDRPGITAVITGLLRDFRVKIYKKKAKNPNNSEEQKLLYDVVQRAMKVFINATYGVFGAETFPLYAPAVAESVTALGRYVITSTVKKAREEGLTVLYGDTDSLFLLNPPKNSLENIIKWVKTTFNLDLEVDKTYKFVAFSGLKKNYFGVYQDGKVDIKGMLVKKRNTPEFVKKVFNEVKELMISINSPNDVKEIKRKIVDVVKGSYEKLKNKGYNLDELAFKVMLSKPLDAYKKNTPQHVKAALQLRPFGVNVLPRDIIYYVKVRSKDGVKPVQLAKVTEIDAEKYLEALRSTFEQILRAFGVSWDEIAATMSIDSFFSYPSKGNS

[1] = tested on: HAP-1 cells (hpol η-proficient, parental); assay: Cell viability; format: cell-based, human; conditions: for Combination index (CI) with CDDP: Chou–Talalay
Summary of the method: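 HAP-1 parental or CRISPR hpol η-null cells in IMDM with 10% FBS and 1% antibiotic/antimycotic, passage 8–10, seeded 5000 cells/well. Next day: CDDP 0–100 μM alone or with 0.1 or 1 μM test compound, 48 h. Cells washed twice in DPBS, then 2 μM Calcein-AM for 30 min at 25 °C; fluorescence ex 490/em 520 nm. Viability as % of untreated. […] Combination index by Chou–Talalay.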

[2] = tested on: γH2AX in hpol η-deficient HAP-1 cells; assay: γH2AX immunoblotting, hpol η-deficient HAP-1 cells; format: cell-based, human
Summary of the method: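 HAP-1 cells treated with DMSO or 0.5 μM CDDP combined with 0.1 or 1 μM test compound. Pellets lysed at 4 °C in HEPES pH 7.5/Triton X-100 buffer with phosphatase and protease inhibitors. 30–40 μg protein run on 4–20% SDS-PAGE, transferred to nitrocellulose. Probed with anti-γH2AX (S139) 1:1500 and HRP anti-rabbit 1:4000; β-actin loading control; chemiluminescence. Bands normalized to β-actin, relative to DMSO; three biological replicates; t test.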

TbPol I = TbPol I (Mycobacterium tuberculosis, UniProt P9WNU5); assay: Fluorescence-based pol activity assay, Tb Pol I; format: biochemical; conditions: 20 μM PNR-7-02; mean (±SD)
hpol θ = target: T2, hpol θ (Homo sapiens, UniProt O75417); assay: Fluorescence-based pol activity assay, hpol θ; format: biochemical; conditions: 20 μM PNR-7-02; mean (±SD)
T2 sequence (O75417 1792-2590): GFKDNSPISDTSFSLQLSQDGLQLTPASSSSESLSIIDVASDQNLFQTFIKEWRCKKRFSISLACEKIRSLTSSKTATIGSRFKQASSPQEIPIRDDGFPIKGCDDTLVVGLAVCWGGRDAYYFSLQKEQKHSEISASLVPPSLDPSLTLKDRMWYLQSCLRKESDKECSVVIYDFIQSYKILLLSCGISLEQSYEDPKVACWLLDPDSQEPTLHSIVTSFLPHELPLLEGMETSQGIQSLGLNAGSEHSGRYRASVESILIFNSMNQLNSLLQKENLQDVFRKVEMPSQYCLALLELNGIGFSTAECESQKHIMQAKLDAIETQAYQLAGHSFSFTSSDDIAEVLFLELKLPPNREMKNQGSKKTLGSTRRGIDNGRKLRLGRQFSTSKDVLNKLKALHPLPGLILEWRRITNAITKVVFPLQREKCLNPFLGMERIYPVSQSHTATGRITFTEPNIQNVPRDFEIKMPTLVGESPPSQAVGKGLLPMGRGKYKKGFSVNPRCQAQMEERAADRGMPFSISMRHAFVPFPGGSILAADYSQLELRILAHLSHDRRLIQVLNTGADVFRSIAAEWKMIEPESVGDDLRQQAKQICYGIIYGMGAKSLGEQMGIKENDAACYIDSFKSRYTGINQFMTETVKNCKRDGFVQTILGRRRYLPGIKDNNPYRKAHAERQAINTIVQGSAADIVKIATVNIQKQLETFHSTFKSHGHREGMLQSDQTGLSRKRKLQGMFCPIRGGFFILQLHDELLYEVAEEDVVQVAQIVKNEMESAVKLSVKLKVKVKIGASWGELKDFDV

hpol η = target: T3, hpol η (Homo sapiens, UniProt Q9Y253); assay: Gel-based pol extension assay, hpol η; format: biochemical; conditions: read-out: IC50, hpol η, gel-based assay; best-fit value (95% confidence interval), three experiments
T3 sequence (Q9Y253 1-437): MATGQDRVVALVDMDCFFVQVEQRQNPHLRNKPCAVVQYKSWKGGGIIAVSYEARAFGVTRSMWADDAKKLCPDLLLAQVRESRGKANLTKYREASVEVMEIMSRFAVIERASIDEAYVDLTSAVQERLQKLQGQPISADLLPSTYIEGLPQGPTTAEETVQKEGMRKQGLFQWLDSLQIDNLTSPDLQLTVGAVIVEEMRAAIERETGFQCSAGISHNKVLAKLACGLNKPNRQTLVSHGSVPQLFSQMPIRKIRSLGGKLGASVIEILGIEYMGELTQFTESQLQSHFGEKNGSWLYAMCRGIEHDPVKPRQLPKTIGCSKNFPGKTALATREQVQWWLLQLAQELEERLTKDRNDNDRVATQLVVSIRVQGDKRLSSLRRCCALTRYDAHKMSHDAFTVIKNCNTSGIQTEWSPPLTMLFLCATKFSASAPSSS

hpol β = hpol β (Homo sapiens, UniProt P06746); assay: Fluorescence-based pol activity assay, hpol β; format: biochemical; conditions: 20 μM PNR-7-02

TbPol I, sequence (P9WNU5 whole entry): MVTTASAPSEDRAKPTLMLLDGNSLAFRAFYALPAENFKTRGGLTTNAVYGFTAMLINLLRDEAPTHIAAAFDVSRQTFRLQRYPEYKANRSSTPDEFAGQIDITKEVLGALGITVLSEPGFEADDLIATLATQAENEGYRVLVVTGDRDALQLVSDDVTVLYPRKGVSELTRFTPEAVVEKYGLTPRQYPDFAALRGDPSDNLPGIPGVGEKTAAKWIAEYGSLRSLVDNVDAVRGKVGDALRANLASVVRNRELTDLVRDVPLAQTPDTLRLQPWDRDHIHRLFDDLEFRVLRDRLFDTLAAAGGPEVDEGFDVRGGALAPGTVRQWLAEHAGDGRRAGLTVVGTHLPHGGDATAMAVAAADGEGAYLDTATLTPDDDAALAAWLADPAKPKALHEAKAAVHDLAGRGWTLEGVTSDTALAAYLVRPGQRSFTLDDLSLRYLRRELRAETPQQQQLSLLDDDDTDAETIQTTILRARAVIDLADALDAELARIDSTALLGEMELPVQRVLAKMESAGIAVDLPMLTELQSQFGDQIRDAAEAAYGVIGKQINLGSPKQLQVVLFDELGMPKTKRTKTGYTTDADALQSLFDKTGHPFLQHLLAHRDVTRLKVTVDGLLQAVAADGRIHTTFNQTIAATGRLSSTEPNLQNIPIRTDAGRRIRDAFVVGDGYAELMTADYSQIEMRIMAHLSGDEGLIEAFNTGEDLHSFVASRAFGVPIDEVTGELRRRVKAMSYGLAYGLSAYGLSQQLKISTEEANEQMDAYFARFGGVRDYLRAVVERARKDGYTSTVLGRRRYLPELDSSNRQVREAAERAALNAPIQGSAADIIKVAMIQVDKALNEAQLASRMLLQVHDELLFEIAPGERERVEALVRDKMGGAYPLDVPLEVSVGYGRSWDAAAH

Question: Which “Effect on catalysis by Dpo1” value (Dpo1) does the source give for O=C1NC(=S)NC(=O)C1=Cc1cn(Cc2ccc3ccccc3c2)c2ccc(Cl)cc12 [PNR-7-02, 5-((5-chloro-1-(naphthalen-2-ylmethyl)-1H-indol-3-yl)methylene)-2-thioxodihydropyrimidine-4,6-(1H,5H)-dione] here?
Answer: not affected at all

Question: And the “Pol activity relative to DMSO control, Dpo1” value (Dpo1; mean (±SD))?
Answer: 118 (±15) %

Question: And the “Combination index values with CDDP, hpol η-proficient cells (summary)” value ([1]; hpol η-proficient cells co-treated with PNR-7-02)?
Answer: 0.4–0.6

Question: And the “Combination index (CI) with CDDP” value ([1]; parental HAP-1, 0.1 μM PNR-7-02)?
Answer: 0.47

Question: What about the “Combination index (CI) with CDDP” value ([1]; parental HAP-1, 1 μM PNR-7-02) of the same molecule?
Answer: 0.59

Question: What about the “Decrease of CDDP EC50 on co-treatment with PNR-7-02” value ([1]; parental HAP-1, both concentrations of inhibitor (0.1 and 1 μM)) of the same molecule?
Answer: > 2 fold

Question: And the EC50 ([1]; read-out: EC50, cell viability, PNR-7-02 alone, hpol η-proficient parental HAP-1, 48 h)?
Answer: 4.6 µM

Question: What about the “μH2AX, combination treatment versus CDDP alone” value ([2]; CDDP + PNR-7-02) of the same molecule?
Answer: did not increase

Question: What about the μH2AX formation ([2]; PNR-7-02 alone) of the same molecule?
Answer: did not change

Question: What about the “Pol activity relative to DMSO control, TbPol I” value (TbPol I) of the same molecule?
Answer: 93 (±2) %

Question: And the “Pol activity relative to DMSO control, hpol θ” value (hpol θ)?
Answer: 86 (±1) %

Question: And the IC50 (hpol η)?
Answer: 8 µM

Question: And the “Effect on hpol β” value (hpol β)?
Answer: no effect

Question: And the “Pol activity relative to DMSO control, hpol β” value (hpol β; mean (±SD))?
Answer: 103 (±8) %
